Compound activity deposited in PubChem by several laboratories.
procasp7 counter – procaspase-7 activators, primary screen, counter-screen for procaspase-3 activator project, biochemical, absorbance, HTS, human. Caspase-7 (Homo sapiens), P55210. recombinant procaspase-7, Ac-DEVD-pNA absorbance 405 nm; D23A/D198A/D206A triple mutant, cannot self-cleave; scale: DMSO 0, 5 µM enzyme 100. activation, % at 8.5 µM. 0.093% of 330,000 active;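 active = percent activation above the screen-wide mean plus 3 SD, cut at about 25% in these data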
Target sequence (P55210 whole entry D23A/D198A/D206A): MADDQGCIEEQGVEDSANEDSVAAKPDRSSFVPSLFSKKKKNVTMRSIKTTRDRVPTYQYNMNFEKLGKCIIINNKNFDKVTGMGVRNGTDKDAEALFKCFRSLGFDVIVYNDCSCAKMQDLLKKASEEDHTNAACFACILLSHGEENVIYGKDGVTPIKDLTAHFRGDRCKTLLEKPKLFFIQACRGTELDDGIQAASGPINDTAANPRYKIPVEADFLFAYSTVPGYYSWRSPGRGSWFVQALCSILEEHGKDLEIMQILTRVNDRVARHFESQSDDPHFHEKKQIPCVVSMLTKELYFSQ
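Replicates: singlicate. Assay system: Procaspase-7 triple mutant (PC-7 D3A). Signal: 405 nm absorbance of p-nitroaniline. Times: 1 h preincubation, 2 h reaction. Buffer or medium: Zinc-free HEPES pH 7.4 with 300 mM NaCl, 0.01% Triton X-100. Also added: DEVD-pNA substrate. Benchmarks: DMSO wells as 0%, DMSO with 5 µM added PC-7 as 100%.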
VLA-4 inh – inhibition in human VLA-4 binding assay, primary screen, VLA-4 allosteric modulator project, MLPCN library, flow cytometry, VLA-4 expressing cells; Integrin alpha-4 (Homo sapiens), P13612; ligand binding flow cytometry; inhibition, % (about 7 µM as worked out from the volumes in the protocol); 0.2% of 330,000 active; AID 2557, 2010; in the data active = inhibition above about 50%
proCasp3 act – activators of human procaspase-3 D3A mutant, primary screen, biochemical, absorbance, PC-3 D3A mutant, single concentration. recombinant procaspase-3 D3A, Ac-DEVD-pNA absorbance 405 nm. activation, % at 8.5 µM. 0.11% of 330,000 active. AID 463141, 2010;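 active = activation above the mean of all tested compounds plus 3 SD, cut at about 21% in these data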
Target sequence (P42574 whole entry D9A/D28A/D175A): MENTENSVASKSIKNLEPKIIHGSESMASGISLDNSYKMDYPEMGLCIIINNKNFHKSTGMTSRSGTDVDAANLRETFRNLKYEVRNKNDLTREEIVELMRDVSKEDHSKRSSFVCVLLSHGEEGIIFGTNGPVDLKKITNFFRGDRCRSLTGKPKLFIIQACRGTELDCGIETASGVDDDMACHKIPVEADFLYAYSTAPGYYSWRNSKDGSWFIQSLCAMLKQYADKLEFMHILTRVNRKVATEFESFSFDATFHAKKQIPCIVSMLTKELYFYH
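Compound: 8.5 µM single point, 0.8% DMSO / Material: Autoprocessing-dead procaspase-3 D3A mutant enzyme / Timing: 1 h preincubation plus 2 h reaction at 25 °C / Medium: Zinc-free HEPES/NaCl buffer with 0.01% Triton X-100 at pH 7.4 / Technique: 405 nm absorbance of p-nitroaniline, reads at 0 and 120 min / Repeats: one well per compound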
JMJD2C inh – inhibitors of GASC-1 histone demethylase, primary screen, biochemical, fluorescence, DELFIA europium. Lysine-specific demethylase 4C (Homo sapiens), Q9H3R0. GST-JMJD2C(1-420) H3K9me3 demethylation. inhibition, % at 2.35 µM. 0.069% of 330,000 active;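 active = more than half of a compound's replicate wells show inhibition beyond 50%, single wells judged on their own value; inconclusive = some, but no more than half, of replicates pass 50% inhibition; inactive = no replicate passes 50% inhibition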;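 also: signal counts dimethyl H3K9 product captured on neutravidin plate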
GRK2 aptamer HTS – compounds blocking aptamer binding on GRK2 – biochemical, human GRK2, bead flow cytometry, HTS, primary screen. Beta-adrenergic receptor kinase 1 (Homo sapiens), P25098. FAM-aptamer displacement from GRK2. inhibition of aptamer binding, % at 10 µM. 0.59% of 330,000 active. AID 488847, 2010;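 active = inhibition of aptamer binding above 40%, roughly 3 SD of noise, on plates passing a quality check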;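 also: median bead fluorescence of bound FAM aptamer so fluorescent compounds give negative values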
Hep lipid drop – inhibitors of hepatocyte lipid droplet formation, primary screen, imaging, high-throughput imaging, BODIPY stain | 0.4% of 240,000 active | AML12 mouse hepatocytes, oleate lipid droplets | inhibition, % at 6.5 µM;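 active = lipid droplet intensity inhibited by at least 50%, with more than 500 cells counted; inconclusive = wells with under 300 cells, treated as cytotoxic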
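Material: mouse AML12 hepatocyte cell line, fixed after treatment; Timing: compound with oleate, overnight; Technique: high-content imaging of BODIPY-stained droplets and DAPI nuclei; Probe or stimulus: oleate, 100 µM final; Dosing: compound at 6.5 µM only.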
GRK2 CP1 – GRK2 aptamer-displacing inhibitors, retest, confirmation, biochemical, cherry pick 1, bead flow cytometry. shares compounds with GRK2 aptamer HTS. bead-bound GRK2, FAM-aptamer displacement. aptamer displacement, % at 10 µM. 4% of 2,000 active. AID 504451, 2011;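 active = aptamer displacement above 40%, near three times the noise of non-fluorescent compounds, on plates passing quality checks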;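 also: negative values mostly reflect intrinsic compound fluorescence rather than true enhancement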
FAM quench CP1 – counter-screen for GRK2 aptamer inhibitors: fluorescent aptamer quenchers; shares compounds with GRK2 aptamer HTS; Carboxyfluorescein RNA aptamer on beads, flow cytometry quenching; stronger effect = lower value; fluorescence response (% of DMSO), % at 10 µM; 2,000 tested, under 10 active; AID 504580;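 active = compounds that quench the bead-bound fluorescent RNA probe, cutting fluorescence to under half of the solvent control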;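 also: counterscreen run without GRK2 so only probe quenching by compound is measured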
GRK2 CP2 – GRK2 aptamer-displacing inhibitors, hit retest, confirmation, biochemical, cherry pick 2, bead flow cytometry | inhibition of aptamer binding, % at 10 µM | 360 tested, under 10 active | bead-bound GRK2, FAM-aptamer displacement | shares compounds with GRK2 aptamer HTS;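 active = inhibition of aptamer binding above 40%, about triple the noise seen with nonglowing compounds, on plates passing quality control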;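 also: negative values mostly come from compounds that fluoresce themselves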
FAM quench CP2 – quenches fluorescent RNA aptamer, GRK2 hit artifact; shares compounds with GRK2 aptamer HTS; carboxyfluorescein RNA aptamer beads, flow cytometry quenching; stronger effect = lower value; fluorescence response vs DMSO, % at 10 µM; 360 tested, under 10 active;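 active = response vs DMSO under 50%, meaning signal dropped by over half, treated as fluorescence quencher; inconclusive = no clear call, values can overlap the other calls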;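 also: labelled aptamer on streptavidin beads without GRK2 as a quench counter-screen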
Large screens that a line does not name were inactive (follow-up assays come after a bar, where shown). Compounds with a hit are over-represented: about 1.3% of the library has one in this group of screens.

COCCCN1C(=O)C(=O)/C(=C(/O)c2ccc(S(=O)(=O)N3CCOCC3)cc2)C1c1ccc(Cl)cc1 (stereo unspecified)	none
COCCNC(=O)c1c[nH]c2ccc(S(=O)(=O)Nc3ccccc3F)cc2c1=O	GRK2 aptamer HTS 70.0 | GRK2 CP1 inactive | FAM quench CP1 inactive
CN1CCc2c(sc(NC(=O)C3CCN(S(=O)(=O)c4cccs4)CC3)c2C(N)=O)C1	none (no result: Hep lipid drop)
CC(OC(=O)c1ccco1)C(=O)Nc1nc(-c2ccccc2)cs1 (stereo unspecified)	none (no result: Hep lipid drop)
O=C(CCCCn1c(=O)[nH]c2ccccc2c1=O)N1CCN(c2cccc(C(F)(F)F)c2)CC1	none (no result: Hep lipid drop)
Cc1ccccc1-c1ccc(=O)n(CC(=O)Nc2ccc(C(=O)N3CCCC3)cc2)n1	none (no result: Hep lipid drop)
O=C(Nn1cnnc1)c1ccc(F)cc1	none
CCCCn1c(CNC(=O)C(C)(C)C)nc2ccccc21	GRK2 aptamer HTS 83.0 | GRK2 CP1 inactive | FAM quench CP1 inactive
Cc1ccc(C(=O)c2cc([N+](=O)[O-])ccc2N2CCCCC2)cc1C	Hep lipid drop inconclusive
C=CCn1c(SCC(=O)Nc2ncc(Cc3ccc(Br)cc3)s2)nnc1-c1ccncc1	GRK2 aptamer HTS 91.0 (no result: Hep lipid drop) | GRK2 CP1 inactive | FAM quench CP1 inactive
CCCCCCn1c(CN2CCCCC2CC)nc2c1c(=O)n(C)c(=O)n2C (stereo unspecified)	JMJD2C inh inconclusive | GRK2 CP1 inactive | FAM quench CP1 inactive
O=C(CNS(=O)(=O)c1ccc(Br)cc1)NCc1cccnc1	none
CCCCCC(=O)Nc1cccc(C2=NOC3(C2)C[C@H](C(N)=O)N(C(=O)COc2ccc(Cl)cc2)C3)c1 (stereo partly specified)	none (no result: Hep lipid drop) | GRK2 CP2 inactive | FAM quench CP2 inactive
CCOc1cc(N2CCOCC2)c(OCC)cc1NC(=O)c1[nH]c(C)c(C(C)=O)c1C	none (no result: Hep lipid drop)
CCCC(=O)Nc1nnc(SCC)s1	GRK2 aptamer HTS 100 | GRK2 CP2 inactive | FAM quench CP2 inactive
O=C(O)c1cccc(-c2ccc(/C=c3/sc4nc5ccccc5n4c3=O)o2)c1	GRK2 aptamer HTS 50 | GRK2 CP1 inactive | FAM quench CP1 inactive
COc1cccc(NC(=O)CN(C)CC(=O)NCc2ccco2)c1	none (no result: Hep lipid drop)
COc1ccccc1NC(=O)N1CCC(c2nc3cc(C)c(C)cc3[nH]2)CC1	Hep lipid drop inconclusive | GRK2 CP1 inactive | FAM quench CP1 inactive
CC12CCC(C(=O)n3c1nc1ccccc13)C2(C)C (stereo unspecified)	none (no result: Hep lipid drop) | GRK2 CP1 inactive | FAM quench CP1 inactive
COc1ccc(N2CCN(CCCn3c(=S)[nH]c4ccccc4c3=O)CC2)cc1	none | GRK2 CP1 inactive | FAM quench CP1 inactive
O=C(CCN1N=C(c2ccccc2)CCC1=O)NCCCN1CCOCC1	none
COc1ccc(S(=O)(=O)N2CCN(Cc3ccc(Cl)cc3)CC2)cc1	GRK2 aptamer HTS 65.0 | GRK2 CP1 inactive | FAM quench CP1 inactive
Cc1ccc(NC(=O)CN(C)c2ccc(S(=O)(=O)N3CCCC3)cn2)cc1	GRK2 aptamer HTS 67.0 | GRK2 CP1 inactive | FAM quench CP1 inactive
CCCOc1ccccc1C(=O)N(Cc1ccco1)C1CCS(=O)(=O)C1 (stereo unspecified)	none (no result: Hep lipid drop)
CCOc1cc(N2CCOCC2)c(OCC)cc1NC(=O)c1ccc(S(C)(=O)=O)cc1	GRK2 aptamer HTS 90.0 | GRK2 CP1 inactive | FAM quench CP1 inactive
O=C(Cc1ccc(-n2cccc2)cc1)NC1CCCCC1	GRK2 aptamer HTS 45 (no result: Hep lipid drop) | GRK2 CP1 inactive | FAM quench CP1 inactive
CSc1ccc(C=O)cc1	GRK2 aptamer HTS 73 (no result: Hep lipid drop) | GRK2 CP1 inactive | FAM quench CP1 inactive
O=C(O)CC/C(=C\c1ccc(N2CCCC2)c([N+](=O)[O-])c1)c1nc2ccccc2s1	GRK2 aptamer HTS 71.0 | GRK2 CP1 inactive | FAM quench CP1 inactive
COc1cc(/C=C/C(=O)NCC2CCCCC2)cc(OC)c1OC	GRK2 aptamer HTS 63 | GRK2 CP1 inactive | FAM quench CP1 inactive
CN(C(=O)/C=C/c1cnc2ccccc2c1)C1CCCCC1	none
Nc1cc(C(=O)OCC(=O)N2CCOCC2)ccc1Cl	GRK2 aptamer HTS 58.0 | GRK2 CP1 inactive | FAM quench CP1 inactive
CCN1CCN(c2nc(Nc3ccc(C)c(C)c3)nc(N)c2[N+](=O)[O-])CC1	none
Cc1ccc2c(c1)cc1c(=O)n(CC(=O)NCCCc3ccccc3)nc(C)n12	none
O=C(c1ccco1)N1CCN(Cc2cn[nH]c2-c2cccc3ccccc23)CC1	none
CC(Sc1ccc2nnc(-c3ccc(F)cc3)n2n1)C(=O)O (stereo unspecified)	none
CCCc1c(C)[nH]c2ccc(NC(C)=O)cc2c1=O	GRK2 aptamer HTS 74 (no result: Hep lipid drop) | GRK2 CP1 inactive | FAM quench CP1 inactive
O=[N+]([O-])c1ccccc1Nc1nc(-c2cccnc2)cs1	none
OCCc1ccccc1	none (no result: Hep lipid drop) | GRK2 CP1 inactive | FAM quench CP1 inactive
COc1ccc(/C=C/C(=O)c2cccc(-n3cnnn3)c2)cc1O	GRK2 aptamer HTS 98 | GRK2 CP1 inactive | FAM quench CP1 inactive
O=C(NCc1ccccc1)c1ccc2nc(N3CCOCC3)sc2c1	none
